The record followed here is ChEMBL document CHEMBL2407090, “Design, synthesis, and optimization of novel epoxide incorporating peptidomimetics as selective calpain inhibitors” (J Med Chem, 2013).

Assay [1] addresses T1, Calpain-1 catalytic subunit (Homo sapiens, UniProt P07384).
T1 sequence (P07384 whole entry): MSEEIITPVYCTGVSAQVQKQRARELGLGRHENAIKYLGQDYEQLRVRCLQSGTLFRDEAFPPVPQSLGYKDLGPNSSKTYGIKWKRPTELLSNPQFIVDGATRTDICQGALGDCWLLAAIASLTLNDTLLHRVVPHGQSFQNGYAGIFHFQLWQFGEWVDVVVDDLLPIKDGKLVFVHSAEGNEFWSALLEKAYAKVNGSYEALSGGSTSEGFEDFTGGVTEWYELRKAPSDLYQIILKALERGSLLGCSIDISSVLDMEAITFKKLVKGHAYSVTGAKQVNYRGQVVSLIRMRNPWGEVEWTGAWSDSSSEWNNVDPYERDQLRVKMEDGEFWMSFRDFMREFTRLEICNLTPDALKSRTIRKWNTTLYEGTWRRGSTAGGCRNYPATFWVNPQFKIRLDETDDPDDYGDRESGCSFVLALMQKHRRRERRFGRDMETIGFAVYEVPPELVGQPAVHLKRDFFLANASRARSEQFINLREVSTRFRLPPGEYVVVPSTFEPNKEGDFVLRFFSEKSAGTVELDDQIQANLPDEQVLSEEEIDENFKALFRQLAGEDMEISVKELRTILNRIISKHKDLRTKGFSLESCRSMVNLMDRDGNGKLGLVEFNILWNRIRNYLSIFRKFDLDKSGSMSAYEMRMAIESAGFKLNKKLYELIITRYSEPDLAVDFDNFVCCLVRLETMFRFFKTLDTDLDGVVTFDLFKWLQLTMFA
Description: Inhibition of human erythrocyte full length Cal1 using (DABCYL)TPLK-SPPSPR-(EDANS) as substrate after 20 min by FRET assay.

Assay [2] addresses T2, Calpain-1 catalytic subunit (Rattus norvegicus) (UniProt P97571).
T2 sequence (whole entry): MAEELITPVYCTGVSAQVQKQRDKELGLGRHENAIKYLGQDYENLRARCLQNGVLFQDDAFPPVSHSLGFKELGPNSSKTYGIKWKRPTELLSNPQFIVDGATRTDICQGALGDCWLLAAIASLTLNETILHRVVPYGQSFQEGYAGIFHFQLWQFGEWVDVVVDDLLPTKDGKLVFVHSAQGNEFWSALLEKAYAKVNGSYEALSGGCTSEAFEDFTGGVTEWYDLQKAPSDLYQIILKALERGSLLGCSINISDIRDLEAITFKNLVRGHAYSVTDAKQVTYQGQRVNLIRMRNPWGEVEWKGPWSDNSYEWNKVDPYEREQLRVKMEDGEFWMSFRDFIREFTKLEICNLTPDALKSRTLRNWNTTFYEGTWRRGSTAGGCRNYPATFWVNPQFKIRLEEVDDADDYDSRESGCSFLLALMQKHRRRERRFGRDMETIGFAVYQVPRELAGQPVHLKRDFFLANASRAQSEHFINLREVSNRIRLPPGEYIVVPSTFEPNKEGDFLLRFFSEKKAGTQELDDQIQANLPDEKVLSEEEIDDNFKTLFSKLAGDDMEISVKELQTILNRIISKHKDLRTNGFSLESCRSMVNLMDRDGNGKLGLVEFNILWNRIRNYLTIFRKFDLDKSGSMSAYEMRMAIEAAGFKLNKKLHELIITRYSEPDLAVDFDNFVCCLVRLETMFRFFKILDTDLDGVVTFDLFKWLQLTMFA
Description: Binding affinity to recombinant rat […] Cal1 catalytic domain expressed in Escherichia coli BL21(DE3) assessed as modification of active site cysteine at 1 uM by LC-MS/MS analysis.

Assay [3] addresses T3, Papain (Carica papaya, UniProt P00784).
T3 sequence (P00784 whole entry): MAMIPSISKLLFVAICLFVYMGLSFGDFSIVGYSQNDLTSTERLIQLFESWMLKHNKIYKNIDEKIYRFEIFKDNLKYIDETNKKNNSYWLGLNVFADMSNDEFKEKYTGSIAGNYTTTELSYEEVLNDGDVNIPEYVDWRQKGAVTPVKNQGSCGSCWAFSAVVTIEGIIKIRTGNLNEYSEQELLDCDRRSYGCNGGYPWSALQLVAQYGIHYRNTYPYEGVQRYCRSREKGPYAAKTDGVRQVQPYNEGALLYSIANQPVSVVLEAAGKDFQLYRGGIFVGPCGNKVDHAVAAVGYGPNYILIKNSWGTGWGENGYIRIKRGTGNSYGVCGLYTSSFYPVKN
Nature of the assay: Inhibition of papain after using SucLLVYAMC as substrate by FRET assay. An outline of the steps:
(§1)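 Enzyme (full-length porcine calpain 156 nM, with 1 mM CaCl2; or papain 236 pM) in 50 mM HEPES pH 7.6, 100 mM NaCl, 1 mM TCEP, 30 μM Suc-LLVY-AMC, inhibitor 0.5–50 μM; organic solvent <2 %, 30 °C. AMC release followed over time (Ex 346/Em 444 nm). Inhibition constants from varied enzyme and inhibitor concentrations; mean ± S.D. of triplicates.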

The target in assay [4] is T4, Calpain-1 catalytic subunit (Sus scrofa, UniProt P35750).
T4 sequence (P35750 whole entry): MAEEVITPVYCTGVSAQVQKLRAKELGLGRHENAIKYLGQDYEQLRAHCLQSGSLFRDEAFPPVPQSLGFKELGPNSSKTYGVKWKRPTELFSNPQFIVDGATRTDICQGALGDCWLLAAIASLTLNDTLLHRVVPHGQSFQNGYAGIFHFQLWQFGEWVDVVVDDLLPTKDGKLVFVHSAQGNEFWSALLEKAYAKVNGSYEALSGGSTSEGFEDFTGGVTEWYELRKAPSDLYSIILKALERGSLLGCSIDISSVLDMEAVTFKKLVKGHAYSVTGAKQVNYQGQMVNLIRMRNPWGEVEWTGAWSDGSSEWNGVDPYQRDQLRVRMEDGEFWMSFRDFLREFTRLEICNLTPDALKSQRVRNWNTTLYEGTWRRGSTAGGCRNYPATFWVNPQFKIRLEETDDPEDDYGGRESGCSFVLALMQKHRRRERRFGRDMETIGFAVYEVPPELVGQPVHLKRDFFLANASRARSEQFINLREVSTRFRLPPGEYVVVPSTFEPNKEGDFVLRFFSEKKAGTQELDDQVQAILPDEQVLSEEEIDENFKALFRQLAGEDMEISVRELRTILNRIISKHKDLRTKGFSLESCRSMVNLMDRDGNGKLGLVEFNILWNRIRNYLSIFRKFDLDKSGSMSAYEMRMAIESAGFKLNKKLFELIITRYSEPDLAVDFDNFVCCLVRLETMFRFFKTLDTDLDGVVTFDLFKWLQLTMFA
Description: Inhibition of pig full length Cal1 after using SucLLVYAMC as substrate by FRET assay. The gist of the method: as §1

pIC50, pKi: −log10 of the molar value.

Molecule `O=C(NCc1cn(-c2c(F)cccc2F)nn1)[C@H](Cc1cscn1)NC(=O)[C@H]1O[C@@H]1C(=O)O` had a pIC50 in assay [1] of under 6.00. For `O=C(NCc1cn(-c2cc(C(F)(F)F)cc(C(F)(F)F)c2)nn1)[C@H](Cc1cscn1)NC(=O)[C@H]1O[C@@H]1C(=O)O`, the pIC50 in assay [1] is under 6.00. As for `CC(C)C[C@H](NC(=O)[C@H]1O[C@@H]1C(=O)O)C(=O)NCCCCNC(=O)CCCCC1CCSS1` (stereo partly specified), the pIC50 in assay [1] is 7.00. Regarding `CC(C)C[C@H](NC(=O)[C@H]1O[C@@H]1C(=O)O)C(=O)NCCCCN=C(N)N` [E-64], the Activity entry in assay [2] was “Dose-dependent effect”. The pIC50 in assay [1] was 7.00. In addition, the figures for the pKi in assay [3] and in assay [4] were 5.29 and 5.40, respectively. For `CC(C)C[C@H](NC(=O)[C@H]1O[C@@H]1C(=O)O)C(=O)Nc1nc(-c2ccc(F)cc2)cs1`, the Activity result in assay [2] is “Dose-dependent effect”. This molecule showed a pKi in assay [3] of 5.79. The molecule `CC(C)C[C@H](NC(=O)[C@H]1O[C@@H]1C(=O)O)C(=O)NCCCCNS(=O)(=O)c1ccc(F)cc1` gave a pIC50 in assay [1] of 6.82.

For the molecule `Cc1cc(C)c(-n2cc(CNC(=O)[C@H](Cc3cscn3)NC(=O)[C@H]3O[C@@H]3C(=O)O)nn2)c(C)c1`, in assay [1], the pIC50 was under 6.00.

The molecule `NS(=O)(=O)c1ccc(-n2cc(CNC(=O)[C@H](Cc3cscn3)NC(=O)[C@H]3O[C@@H]3C(=O)O)nn2)cc1` had a pIC50 in assay [1] of under 6.00. As to `O=C(Nc1nc(-c2ccc(F)cc2)cs1)[C@H](Cc1cscn1)NC(=O)[C@H]1O[C@@H]1C(=O)O`, the pIC50 in assay [1] is 7.00. The results for the pKi in assay [3] and in assay [4] were 5.27 and 5.59, respectively. `CC(C)C[C@H](NC(=O)[C@H]1O[C@@H]1C(=O)O)C(=O)NCCCCNC(=O)CCCC[C@@H]1SC[C@@H]2NC(=O)N[C@@H]21` gave a pIC50 in assay [1] of 7.00.

Usually pIC50 stands for −log10 of the IC50, conventionally taken in molar units. One may read the pKi as −log10 of the Ki, conventionally taken in molar units. A lower pKi goes with a large Ki.
